# How the values were obtained:
# [1] = system: Human immunodeficiency virus 1; assay: Antiviral activity against multidrug-resistant HIV1 TM harboring L10I/K14R/R41K/M46L/I54V/L63P/A71V/V82A/L90M/I93L protease-encoding region mutant infected in human PHA-PBMC cells assessed as inhibition of p24 Gag protein production; type: functional, organism-based; conditions: Human immunodeficiency virus 1, TM
# In short: (§1)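 EC50 was determined against each clinical isolate and wild-type HIV-1ERS104pre. Assays were run in duplicate, and values are means (±1 standard deviation) of two or three independent experiments.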
# [2] = system: Human immunodeficiency virus 1; assay: Antiviral activity against multidrug-resistant HIV1 C harboring L10I/I15V/K20R/L24I/M36I/M46L/I54V/I62V/L63P/K70Q/V82A/L89M protease-encoding region mutant infected in human PHA-PBMC cells assessed as inhibition of p24 Gag protein production; type: functional, organism-based; conditions: Human immunodeficiency virus 1, C; in short: as §1
# [3] = system: Human immunodeficiency virus 1; assay: Ratio of EC50 for wild type HIV1 ERS104pre to EC50 for multidrug-resistant HIV1 G harboring L10I/V11I/T12E/I15V/L19I/R41K/M46L/L63P/A71T/V82A/L90M protease-encoding region mutant; type: functional
# [4] = system: Human immunodeficiency virus 1; assay: Ratio of EC50 for wild type HIV1 ERS104pre to EC50 for multidrug-resistant HIV1 C harboring L10I/I15V/K20R/L24I/M36I/M46L/I54V/I62V/L63P/K70Q/V82A/L89M protease-encoding region mutant; type: functional
# [5] = system: Human immunodeficiency virus 1; assay: Ratio of EC50 for wild type HIV1 ERS104pre to EC50 for multidrug-resistant HIV1 TM harboring L10I/K14R/R41K/M46L/I54V/L63P/A71V/V82A/L90M/I93L protease-encoding region mutant; type: functional
# In short: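 Antiviral EC50 was measured against wild-type HIV-1ERS104pre and against multidrug-resistant isolates. The fold change is the EC50 for each isolate divided by the wild-type EC50. Assays were run in duplicate. Values are means (±1 standard deviation) from two or three independent experiments.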
# [6] = system: Human immunodeficiency virus 1; assay: Antiviral activity against wild type HIV1 ERS104pre infected in human PHA-PBMC cells assessed as inhibition of p24 Gag protein production; type: functional, organism-based; conditions: Human immunodeficiency virus 1, ERS104pre; in short: as §1
# Protease [7] = biological target: T1, Protease (Human immunodeficiency virus 1, UniProt Q9YQ12); assay: Inhibition of HIV1 protease
# [8] = system: Human immunodeficiency virus 1; assay: Antiviral activity against HIV1 LAV; type: functional, organism-based; conditions: Human immunodeficiency virus 1, LAV
# Protease [9] = biological target: T1, Protease; assay: Inhibition of HIV1 LAI protease by fluorescence assay
# [10] = system: Human immunodeficiency virus 1; assay: Antiviral activity against HIV1 LAI infected in human MT2 cells by MTT assay; type: functional, organism-based; conditions: Human immunodeficiency virus 1, LAI
# In short: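 MT-2 human T-lymphoid cells (2 × 10^3) were exposed to 100 TCID50 of HIV-1LAI and cultured in the presence of protease inhibitor. IC50 was determined by MTT assay and reported as the mean of at least two experiments.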
# [11] = system: Human immunodeficiency virus 1; assay: Ratio of amprenavir EC50 to compound EC50 for wild type HIV-1 ERS104pre; type: functional
# [12] = system: Human immunodeficiency virus 1; assay: Antiviral activity against multidrug-resistant HIV1 G harboring L10I/V11I/T12E/I15V/L19I/R41K/M46L/L63P/A71T/V82A/L90M protease-encoding region mutant infected in human PHA-PBMC cells assessed as inhibition of p24 Gag protein production.; type: functional, organism-based; conditions: Human immunodeficiency virus 1, G; in short: as §1
# T1 sequence (Q9YQ12 whole entry): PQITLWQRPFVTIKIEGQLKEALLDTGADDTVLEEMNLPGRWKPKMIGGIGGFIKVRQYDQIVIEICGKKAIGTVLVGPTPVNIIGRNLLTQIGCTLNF
smiles,measurement,setting,value
CC(C)CN(C[C@@H](O)[C@H](Cc1ccccc1)NC(=O)O[C@H]1CCOC1)S(=O)(=O)c1ccc(N)cc1,EC50,[1],448 nM
same,EC50,[2],325 nM
same,Ratio EC50,[3],16
same,Ratio EC50,[4],12
same,Ratio EC50,[5],16
same,EC50,[6],28 nM
COc1ccc(S(=O)(=O)N(CC(C)C)C[C@@H](O)[C@H](Cc2ccccc2)NC(=O)O[C@H]2CO[C@H]3O[C@@H]4OCC[C@@H]4[C@H]32)cc1,Ki,Protease [7],5.9 pM
same,IC50,[8],1.8 nM
COc1ccc(S(=O)(=O)N(CC(C)C)C[C@@H](O)[C@H](Cc2ccccc2)NC(=O)O[C@@H]2COC[C@@H]3O[C@H]4OCC[C@H]4[C@@H]32)cc1,Ki,Protease [9],3.1 nM
same,IC50,[10],260 nM
COc1ccc(S(=O)(=O)N(CC(C)C)C[C@@H](O)[C@H](Cc2ccccc2)NC(=O)O[C@H]2CS(=O)(=O)C[C@H]3O[C@@H]4OCC[C@@H]4[C@@H]23)cc1,Ki,Protease [9],0.6 nM
same,IC50,[10],> 1000 nM
COc1ccc(S(=O)(=O)N(CC(C)C)C[C@@H](O)[C@H](Cc2ccccc2)NC(=O)O[C@@H]2CS(=O)(=O)C[C@@H]3O[C@H]4OCC[C@H]4[C@@H]32)cc1,Ki,Protease [9],10.5 nM
same,IC50,[10],> 1000 nM
COc1ccc(S(=O)(=O)N(CC(C)C)C[C@@H](O)[C@H](Cc2ccccc2)NC(=O)O[C@H]2CCC[C@H]3O[C@@H]4OCC[C@@H]4[C@@H]23)cc1,EC50,[1],16 nM
same,Ratio EC50,[11],10
same,Ki,Protease [9],0.01 nM
same,EC50,[2],8 nM
same,Ratio EC50,[3],3
same,Ratio EC50,[4],2
same,Ratio EC50,[5],4
same,EC50,[12],12 nM
same,IC50,[10],1.9 nM
same,EC50,[6],3.6 nM
COc1ccc(S(=O)(=O)N(CC(C)C)C[C@@H](O)[C@H](Cc2ccccc2)NC(=O)O[C@@H]2CCC[C@@H]3O[C@H]4OCC[C@H]4[C@@H]32)cc1,Ki,Protease [9],0.45 nM
same,IC50,[10],240 nM
COc1ccc(S(=O)(=O)N(CC(C)C)C[C@@H](O)[C@H](Cc2ccccc2)NC(=O)O[C@H]2CC(C)(C)C[C@H]3O[C@@H]4OCC[C@@H]4[C@@H]23)cc1,Ki,Protease [9],8.8 nM
COc1ccc(S(=O)(=O)N(CC(C)C)C[C@@H](O)[C@H](Cc2ccccc2)NC(=O)O[C@@H]2CC(C)(C)C[C@@H]3O[C@H]4OCC[C@H]4[C@@H]32)cc1,Ki,Protease [9],139 nM
COc1ccc(S(=O)(=O)N(CC(C)C)C[C@@H](O)[C@H](Cc2ccccc2)NC(=O)O[C@H]2CCC[C@H]3O[C@@H]4OCCC[C@@H]4[C@@H]23)cc1,Ki,Protease [9],0.41 nM
same,IC50,[10],48 nM
COc1ccc(S(=O)(=O)N(CC(C)C)C[C@@H](O)[C@H](Cc2ccccc2)NC(=O)O[C@H]2COC[C@H]3O[C@@H]4OCC[C@@H]4[C@@H]23)cc1,Ki,Protease [9],0.021 nM
same,EC50,[2],32.9 nM
same,Ratio EC50,[3],10
same,Ratio EC50,[4],4
same,EC50,[12],79.5 nM
same,IC50,[10],4.5 nM
same,EC50,[6],8.3 nM
